Activity calls are given as the source filed them. The rule behind the calls is not given here.
Assays:
Mus musculus [1] = assay: Cmax in mouse at 10 mg/kg, po; format: ADME, organism-based; design: dose 10 mg/kg, route oral; details: in vivo
Outline: (§1)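 Compound given iv and po as single doses; vehicles: mouse iv PEG 400, po OraPlus; dog iv DMSO, po 1% Tween-80/2% HPMC/97% water; cynomolgus iv propylene glycol, po suspension.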

[2] = AUC (0 to 24 hrs) in mouse at 10 mg/kg, po; format: ADME, organism-based; design: time < 24 hr, dose 10 mg/kg, route oral; details: plasma; outline: as §1
[3] = Volume of distribution at steady state in mouse at 2 mg/kg, iv; format: ADME, organism-based; design: dose 2 mg/kg, route intravenous; details: in vivo, read-out: Vdss
Outline: (§2)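 Intravenous dosing of male/unspecified animals per species; vehicles: mouse 2 mg/kg in Peg 400, dog 0.5 mg/kg in DMSO, cynomolgus monkey 0.5 mg/kg in propylene glycol. Parameters from plasma concentration–time data by noncompartmental analysis.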

[4] = Protein binding in dog plasma; format: ADME, organism-based, Canis lupus familiaris; details: read-out: PPB (converted)
Outline: (§3)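 Compound spiked into plasma at 5 µg/mL (12.9 µM) from a DMSO stock, incubated 37 °C 15 min, then ultracentrifuged 3 h at 37 °C. Supernatant below lipid layer measured by LC-MS (n = 6) against QC in plasma filtrate; % bound = 1 − (centrifuged concentration / mean QC) × 100.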

[5] = AUC (0 to 24 hrs) in dog at 0.5 mg/kg, po; format: ADME, organism-based, Canis lupus familiaris; design: time < 24 hr, dose 0.5 mg/kg, route oral; details: plasma; outline: as §1
[6] = Half life in dog at 0.5 mg/kg, po; format: ADME, organism-based, Canis lupus familiaris; design: dose 0.5 mg/kg, route oral; details: in vivo; outline: as §1
[7] = Mean residence time in dog at 0.5 mg/kg, iv; format: ADME, organism-based, Canis lupus familiaris; design: dose 0.5 mg/kg, route intravenous; details: in vivo; outline: as §2
[8] = Clearance in dog at 0.5 mg/kg, iv; format: ADME, organism-based, Canis lupus familiaris; design: dose 0.5 mg/kg, route intravenous; details: in vivo; outline: as §1
[9] = Protein binding in cynomolgus monkey plasma; format: ADME, cell-free, Macaca fascicularis; details: read-out: PPB (converted)
[10] = Tmax in cynomolgus monkey at 2 mg/kg, po; format: ADME, organism-based, Macaca fascicularis; design: dose 2 mg/kg, route oral; details: in vivo
Outline: (§4)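 Oral suspension dosing; vehicles: mouse 10 mg/kg in OraPlus, dog 0.5 mg/kg in 1% Tween-80/2% HPMC/97% water, cynomolgus monkey 2 mg/kg.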

[11] = AUC (0 to 24 hrs) in cynomolgus monkey at 2 mg/kg, po; format: ADME, organism-based, Macaca fascicularis; design: time < 24 hr, dose 2 mg/kg, route oral; details: plasma; outline: as §1
[12] = Half life in cynomolgus monkey at 2 mg/kg, po; format: ADME, organism-based, Macaca fascicularis; design: dose 2 mg/kg, route oral; details: in vivo; outline: as §1
[13] = Mean residence time in cynomolgus monkey at 0.5 mg/kg, iv; format: ADME, organism-based, Macaca fascicularis; design: dose 0.5 mg/kg, route intravenous; details: in vivo; outline: as §1
[14] = Clearance in cynomolgus monkey at 0.5 mg/kg, iv; format: ADME, organism-based, Macaca fascicularis; design: dose 0.5 mg/kg, route intravenous; details: in vivo; outline: as §1
[15] = Oral bioavailability in cynomolgus monkey at 2 mg/kg; format: ADME, organism-based, Macaca fascicularis; details: in vivo; outline: as §4
HT-29 = assay: Antitumor activity in human HT29 cells xenografted CD1 nu/nu mouse assessed as inhibition of tumor growth at 3 mg/kg, po qd for 14 days; format: functional; details: HT-29, 336 h, read-out: TGI
Outline: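 Female CD-1 nu/nu mice, 4–8 weeks, implanted sc in hind flank with 1 × 10^7 HT29 (DMEM high glucose, 5% FBS) or Calu-6 (RPMI 1640, 10% FBS) cells; treatment began at 13–14 days (~300 mm3). Methanesulfonate salt given po qd in OraPlus for 14 days; caliper volumes twice weekly; n = 10/group; RMANOVA with Scheffé test.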

Mus musculus [16] = assay: Cmax in human HT29 cell xenografted CD1 nu/nu mouse at 10 mg/kg, po qd; format: ADME, organism-based, HT-29; design: dose 10 mg/kg, route oral; details: in vivo
HUVEC [17] = assay: Selectivity of IC50 for VEGF-induced proliferation over IC50 for bFGF-induced proliferation of HUVEC; format: functional, Homo sapiens
Outline: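 HUVECs were seeded at 3000 cells/well in DMEM/10% FBS with pen/strep and cultured for 22 h. They were preincubated 2 h with serially diluted compound, then stimulated with 50 ng/mL VEGF or 20 ng/mL bFGF for 72 h at 37 °C, 5% CO2. Cells were washed, frozen at -70 °C and stained with CyQuant. IC50s came from a four-parameter logistic fit, averaged over ≥2 experiments; the VEGF IC50 was compared against the bFGF IC50.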

[18] = Intrinsic clearance in human liver microsomes at 1 uM; format: ADME, Microsome; details: read-out: Stability
Outline: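 Human or rat liver microsomes (0.25 mg protein/mL) with 1 mM NADPH, 2 mM MgCl2 in 50 mM potassium phosphate pH 7.4 at 37 °C; compound 1 µM final. Sampled 0–40 min into acetonitrile, LC-MS/MS; ln % remaining vs time slope gives T1/2; CLint = (0.693/T1/2)/0.25 mg/mL.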

Liver microsomes [19] = assay: Metabolic stability assessed as covalent binding in absence of NADPH in rat liver microsomes at 10 uM after 1 hr; format: ADME, Microsome
Outline: (§5)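 14C-labelled compound at 10 µM with human or rat liver microsomes (1 mg/mL) in 0.1 M potassium phosphate pH 7.4, with or without 1 mM NADPH and 1 mM glutathione, 60 min; quenched with ice-cold acetonitrile. Pellet washed with 80% methanol and ethanol/ether, solubilized, protein by BCA, radioactivity by scintillation counting.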

[20] = Protein binding in mouse plasma; format: ADME, cell-free; details: read-out: PPB (converted); outline: as §3
[21] = Volume of distribution at steady state in Sprague-Dawley rat at 0.5 mg/kg, iv; format: ADME, organism-based; design: dose 0.5 mg/kg, route intravenous; details: in vivo, read-out: Vdss
Outline: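 Male Sprague–Dawley rats dosed iv at 0.5 mg/kg as DMSO solution or po at 2 mg/kg as suspension in 100% OraPlus. Serial jugular blood, plasma LC-MS/MS quantitation, noncompartmental analysis.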

[22] = Half life in Sprague-Dawley rat at 0.5 mg/kg, iv; format: ADME, organism-based; design: dose 0.5 mg/kg, route intravenous; details: in vivo
Outline: (§6)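 Male Sprague–Dawley rats dosed iv via femoral vein as DMSO solution (1 or 0.5 mg/kg) or po by gavage as OraPlus suspension (pH 2.0–2.2 with methanesulfonic acid; 10 or 2 mg/kg). Serial jugular blood over 12–24 h; plasma acetonitrile precipitation, LC-MS/MS (MRM) with internal standard; noncompartmental parameters.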

[23] = AUC (0 to infinity) in Sprague-Dawley rat at 2 mg/kg, po; format: ADME, organism-based; design: time infinity, dose 2 mg/kg, route oral; details: plasma; outline: as §6
[24] = molecular target: Platelet-derived growth factor receptor alpha (Homo sapiens) (UniProt P16234); assay: Inhibition of PDGFRalpha
Mus musculus [25] = assay: Inhibition of VEGF-induced vascular permeability in HEK293 cells over expressing mouse recombinant VEGF implanted in CD1 nu/nu mouse assessed as Matrigel plug at 30 mg/kg, po after 6 hrs; format: functional, organism-based; design: dose 30 mg/kg
Outline: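 HEK293 cells transfected with murine VEGF (or empty vector) were suspended in Matrigel and injected sc into the ventral surface of CD-1 nu/nu mice. At 24 h post-implant, a single oral gavage dose was given as an OraPlus suspension (or vehicle). After 6 h, Evans blue dye was quantified in 1 cm2 of skin over the plug. Plasma was sampled at 6 h; n = 5/group.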

[26] = AUC in VEGF-soaked disk implanted in Sprague-Dawley rat; format: ADME, organism-based; details: plasma
Liver microsomes [27] = assay: Metabolic stability assessed as covalent binding in presence of NADPH and GSH in human liver microsomes at 10 uM after 1 hr; format: ADME, Microsome; outline: as §5
[28] = molecular target: Hepatocyte growth factor receptor (Homo sapiens, UniProt P08581); assay: Inhibition of c-Met
HUVEC [29] = assay: Inhibition of VEGF-induced proliferation of HUVEC; format: functional, cell-based; details: Homo sapiens
Calu-6 (Homo sapiens) = assay: Antitumor activity in human Calu6 cell xenografted CD1 nu/nu mouse assessed as inhibition of tumor growth at 60 mg/kg, po qd for 14 days; details: Calu-6, po, 336 h, read-out: TGI

Chain of Hepatocyte growth factor receptor (P08581 whole entry): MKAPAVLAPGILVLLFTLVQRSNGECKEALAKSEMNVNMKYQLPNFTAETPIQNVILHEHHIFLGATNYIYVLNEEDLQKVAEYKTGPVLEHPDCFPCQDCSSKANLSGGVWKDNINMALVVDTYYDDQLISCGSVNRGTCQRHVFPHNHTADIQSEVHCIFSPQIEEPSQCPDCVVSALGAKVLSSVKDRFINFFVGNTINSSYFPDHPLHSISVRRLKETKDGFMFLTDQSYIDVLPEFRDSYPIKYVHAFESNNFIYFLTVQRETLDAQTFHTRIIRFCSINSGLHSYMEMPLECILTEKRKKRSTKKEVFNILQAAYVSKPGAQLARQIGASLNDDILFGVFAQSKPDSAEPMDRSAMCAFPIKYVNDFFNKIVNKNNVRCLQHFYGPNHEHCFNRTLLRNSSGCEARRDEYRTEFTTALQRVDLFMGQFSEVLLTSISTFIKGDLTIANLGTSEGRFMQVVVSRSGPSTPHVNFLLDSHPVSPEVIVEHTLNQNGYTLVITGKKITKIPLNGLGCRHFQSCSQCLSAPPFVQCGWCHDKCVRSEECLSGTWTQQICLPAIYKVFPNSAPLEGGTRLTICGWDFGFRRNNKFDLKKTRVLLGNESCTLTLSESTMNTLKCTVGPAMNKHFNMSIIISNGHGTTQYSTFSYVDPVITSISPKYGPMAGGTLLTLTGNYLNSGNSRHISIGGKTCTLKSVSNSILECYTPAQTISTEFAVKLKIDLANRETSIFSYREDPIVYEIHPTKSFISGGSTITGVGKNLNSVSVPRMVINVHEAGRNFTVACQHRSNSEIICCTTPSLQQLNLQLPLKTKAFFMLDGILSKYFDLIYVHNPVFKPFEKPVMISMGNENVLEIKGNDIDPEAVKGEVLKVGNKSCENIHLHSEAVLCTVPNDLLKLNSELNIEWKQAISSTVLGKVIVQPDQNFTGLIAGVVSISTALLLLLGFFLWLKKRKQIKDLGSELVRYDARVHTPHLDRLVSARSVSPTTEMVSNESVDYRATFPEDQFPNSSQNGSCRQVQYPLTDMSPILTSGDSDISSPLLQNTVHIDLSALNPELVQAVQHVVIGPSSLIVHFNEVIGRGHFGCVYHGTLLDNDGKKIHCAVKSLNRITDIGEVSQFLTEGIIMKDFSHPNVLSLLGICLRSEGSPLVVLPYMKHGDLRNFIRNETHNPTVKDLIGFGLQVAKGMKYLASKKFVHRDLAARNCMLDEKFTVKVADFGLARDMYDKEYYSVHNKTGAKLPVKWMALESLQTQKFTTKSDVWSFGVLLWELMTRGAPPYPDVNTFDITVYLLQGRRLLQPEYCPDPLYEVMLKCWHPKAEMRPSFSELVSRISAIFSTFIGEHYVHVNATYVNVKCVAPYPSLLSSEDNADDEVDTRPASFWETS
Chain of Platelet-derived growth factor receptor alpha (Homo sapiens) (P16234 whole entry): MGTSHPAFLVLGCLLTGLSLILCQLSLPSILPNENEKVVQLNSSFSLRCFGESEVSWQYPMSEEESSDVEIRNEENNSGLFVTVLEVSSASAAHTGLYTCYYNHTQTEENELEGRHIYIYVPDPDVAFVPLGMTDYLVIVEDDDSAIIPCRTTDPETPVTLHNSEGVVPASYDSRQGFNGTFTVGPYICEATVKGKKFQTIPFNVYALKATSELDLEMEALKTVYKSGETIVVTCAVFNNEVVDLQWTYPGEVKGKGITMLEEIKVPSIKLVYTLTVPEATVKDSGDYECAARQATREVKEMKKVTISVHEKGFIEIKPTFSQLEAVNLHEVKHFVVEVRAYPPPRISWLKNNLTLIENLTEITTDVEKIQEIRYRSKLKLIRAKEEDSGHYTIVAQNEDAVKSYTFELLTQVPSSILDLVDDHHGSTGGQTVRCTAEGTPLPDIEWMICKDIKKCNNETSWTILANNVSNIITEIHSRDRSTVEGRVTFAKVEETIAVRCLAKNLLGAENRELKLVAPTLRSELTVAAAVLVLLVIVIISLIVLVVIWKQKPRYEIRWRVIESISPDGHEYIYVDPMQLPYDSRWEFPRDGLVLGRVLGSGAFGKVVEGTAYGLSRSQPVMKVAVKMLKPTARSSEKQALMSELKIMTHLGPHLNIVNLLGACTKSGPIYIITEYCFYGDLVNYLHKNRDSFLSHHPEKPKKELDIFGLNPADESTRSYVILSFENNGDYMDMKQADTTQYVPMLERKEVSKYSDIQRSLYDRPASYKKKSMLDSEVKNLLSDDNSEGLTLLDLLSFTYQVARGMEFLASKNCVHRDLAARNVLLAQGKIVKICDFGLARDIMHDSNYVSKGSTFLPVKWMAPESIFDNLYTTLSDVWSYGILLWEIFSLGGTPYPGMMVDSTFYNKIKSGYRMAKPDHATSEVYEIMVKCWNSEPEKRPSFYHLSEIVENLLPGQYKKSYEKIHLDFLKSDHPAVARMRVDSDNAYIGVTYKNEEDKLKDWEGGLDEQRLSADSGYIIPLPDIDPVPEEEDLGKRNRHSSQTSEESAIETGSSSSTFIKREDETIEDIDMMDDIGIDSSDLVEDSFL

COc1cc2nccc(Oc3ccc4c(C(N)=O)cccc4c3)c2cc1OC
Cmax (Mus musculus [1]): 890 ng/mL
AUC(0-t) at 24 h [2]: 1500 ng·h/mL
Vd [3]: 5.74 L/kg
fraction unbound [4]: 0.038
AUC(0-t) at 24 h [5]: 3650 ng·h/mL
half-life [6]: 16 h
MRT [7]: 18 h
clearance [8]: 1.72 mL/min/kg
fraction unbound [9]: 0.008
Tmax [10]: 0.83 h
AUC(0-t) at 24 h [11]: 1360 ng·h/mL
half-life [12]: 13 h
MRT [13]: 8.6 h
clearance [14]: 13 mL/min/kg
bioavailability [15]: 51%
inhibition in vivo at 3 mg/kg (HT-29): 51%
Cmax (Mus musculus [16]): 1300 nM
Selectivity ratio (HUVEC [17]): >100
microsomal CLint at 1 µM [18]: 7 µL/min/mg
Stability (Liver microsomes [19]): 14 pmol/mg/h
fraction unbound [20]: 0.027
Vd [21]: 1.06 L/kg
half-life [22]: 6 h
AUC(0-inf) [23]: 8450 ng·h/mL
Activity [24]: Active
Cp (Mus musculus [25]): 2.3 µM
AUC [26]: 0.48 µM·h
Stability (Liver microsomes [27]): 3.2 pmol/mg/h
IC50 [28]: 6.9 µM
IC50 (HUVEC [29]): 0.0021 µM
inhibition in vivo at 60 mg/kg (Calu-6 (Homo sapiens)): 88%
